H69AR inhibit: proliferation blockers of H69AR lung cancer cells, primary screen, cell-based, human, 86K library. H69AR lung tumor viability, ATP luminescence, 72 h; stronger effect = lower value. viability, % at 10 µM. hit rate 6% among 85,000. AID 598, 2007;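 active means viability at or below 40%; inactive means viability above 40%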;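 further: multidrug resistant small cell line overexpressing MRP-1 efflux transporter; 100% = mean luminescence of untreated control wells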
Jurkat viability: cytotoxicity toward Jurkat T cells, primary screen, cytotoxicity control, cell-based, Jurkat E6.1, 60K MLSMR library; hit rate 1.2% among 56,000; AID 463, 2006; Jurkat E6.1 viability, ATP luminescence, 48 h; inhibition, % at 4 µM;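 active means inhibition above the mean inhibition of all tested compounds plus 3 SD, cut at about 28% in these data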
E coli WT exp: growth inhibitors of wild-type E. coli, primary screen, strain BW25113, expanded library, OD600; OD600 absorbance; growth inhibition, % at 100 µM; hit rate 0.15% among 98,000; AID 710, 2007;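 active means growth inhibition above about 50% at one test dose, limit read from the data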;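 further: growth measured after 20 h incubation at 37 °C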
HUVEC inhibit: inhibitors of HUVEC proliferation, primary screen, cell-based, 384-well; viability, % at 10 µM (by protocol); CellTiter-Glo luminescence, 72 h; stronger effect = lower value; AID 648, 2007; hit rate 1.1% among 86,000;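 active means viability at or below 30%; inactive means viability above 30%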;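 further: 100% = median luminescence of DMSO-only cell control wells on each plate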
Ecoli tolC: growth inhibitors of E. coli tolC mutant, primary screen, strain BW25113 ΔtolC::kan, 384-well; AID 573, 2007; OD615; hit rate 2.2% among 65,000; growth inhibition, % at 10 µM (by protocol);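 active means growth inhibition at or above a cutoff equal to the mean over every tested compound plus 3 SD, cut at about 60% in these data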;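 further: growth measured after 20 h incubation at 37 °C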
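Signal: optical density read at 615 nm; Assay system: E. coli ΔtolC::kan strain BW25113; Times: 20 h incubation with compound, 37 °C; Dosing: 10 µM final, single dose.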
Fibroblast inh: antiproliferative effect on LL 47 fibroblasts – human, LL 47 cells, CellTiter-Glo luminescence, primary screen. LL 47 human lung fibroblast viability, ATP luminescence; stronger effect = lower value. viability, % at 10 µM. hit rate 1.1% among 85,000. AID 719, 2007;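 active means viability at or below 50% in the single dose screen; inactive means viability above 50%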;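 further: compound exposure lasted 72 h before the ATP readout; 100% = median luminescence of untreated cell-only wells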
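Test system: LL 47 human lung fibroblasts; Quantity: 1,150 cells/well; Buffer or medium: IMEM plus 15% FBS; Dosing: tenfold compound dosing solution, DMSO at 0.1%; Timing: overnight cell rest, 72 h compound treatment at 37 °C; Detection: ATP-based CellTiter-Glo luminescent readout; Read-out basis: viability percentage against median untreated-cell control; Controls: cell-only wells, no compound.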
Active calls of the source: *; / = no result given. The list is not random: actives were taken first. Their share in the collection is about 6.4%.

SMILES | H69AR inhibit | Jurkat viability | E coli WT exp | HUVEC inhibit | Ecoli tolC | Fibroblast inh
O=C(CCCCCn1c(=S)[nH]c2ccccc2c1=O)N1CCOCC1 | 96.8 | / | -15.0 | 105.7 | / | 104.0
Cc1ccc(NC(=O)COc2ccccc2CNC(C)(C)CC(C)(C)C)cc1 | 1.6* | / | 16.0 | 32.8 | / | 34.6*
Cc1ccc(C(=O)N2CCN3C(=O)c4ccccc4C23c2ccc(Cl)cc2)cc1 (centres undefined) | 33.5* | / | -9.0 | 66.4 | / | 61.0
COc1ccccc1CN(Cc1nc2ccccc2c(=O)[nH]1)C(=O)Nc1ccccc1C | 100.2 | / | 4.0 | 80.5 | / | 97.0
Cc1cc2c(cc(C(=O)OCC(=O)NCc3cccs3)n2C(C)C)o1 | 27.4* | 64.0* | -8.0 | 53.2 | 74.5* | 69.0
Cc1cc(C)c2c(n1)sc1c(N3CCOCC3)ncnc12 | 77.6 | -1.7 | / | 21.6* | 9.5 | 83.3
Cc1cccc(-n2ccnc2SCC(=O)Nc2nccs2)c1C | 82.0 | 4.5 | -2.0 | 96.8 | 0.3 | 77.2
O=C(CNc1cccc2ccccc12)N/N=C/C(Br)=C/c1ccccc1 | 25.0* | / | -8.0 | 47.1 | / | 81.0
CCN(CC)CCCN(C(=O)c1cccs1)c1nc(-c2ccc(OC)cc2)cs1 | 29.2* | -1.0 | 6.0 | 14.9* | 20.0 | 69.2
O=C(NC1CCCCC1)N(CCN1CCOCC1)Cc1cc2cc3c(cc2[nH]c1=O)OCCO3 | 79.7 | -6.1 | 3.0 | 84.9 | -1.6 | 86.5
Cc1oc(-c2ccccc2)cc1C(=O)Nc1cccc(C(=O)O)c1 | 80.6 | 4.6 | 2.0 | 82.3 | 29.8 | 103.0
Fc1cccc(Nc2nc3ccccc3n3nnnc23)c1 | 60.0 | / | 1.0 | 78.9 | / | 83.3
CCOC(=O)c1c(C)[nH]c(C(=O)COC(=O)c2oc3ccc(OC)cc3c2C)c1C | 66.2 | 1.8 | -14.0 | 61.9 | -1.6 | 70.1
COc1ccc2c(c1)CCc1c(C(=O)NCCCn3ccnc3)noc1-2 | 1.5* | -3.6 | -1.0 | 92.8 | 24.4 | 107.5
Cc1ccc(N2C(=O)c3ccc(C(=O)Nc4cccnc4)cc3C2=O)c(C)c1 | 100.2 | / | -1.0 | 89.9 | / | 98.9
COc1ccc(-c2nc(=S)[nH][nH]2)cc1 | 77.4 | -9.4 | -1.0 | 97.6 | -0.3 | 99.9
c1ccc(C2Nc3ccccc3Oc3ccccc32)cc1 (centres undefined) | 93.0 | / | / | 97.2 | / | 85.9
O=C(Nc1nc(-c2ccccn2)cs1)c1ccc(S(=O)(=O)N2CCCCC2)cc1 | 42.4 | 54.3* | / | 32.7 | 37.9 | 47.8*
CN(Cc1ccccc1)c1nc2c(c(=O)n(C)c(=O)n2C)n1CCCc1ccccc1 | 92.2 | 3.1 | -16.0 | 63.3 | 100.0* | 87.2
Cc1c(Cl)cccc1N1CC(C(=O)Nc2nccs2)CC1=O (centres undefined) | 90.1 | -11.6 | -4.0 | 100.5 | -7.1 | 109.5
O=C(O)Cn1c(-c2ccccc2)nc2ccccc21 | 100.6 | 4.9 | 0.0 | 101.3 | -25.1 | 89.4
COc1ccc(CC(=O)N2CCC(Nc3nc4ccccc4n3Cc3ccc(F)cc3)CC2)cc1 | 21.3* | / | / | 70.7 | / | 89.2
CCC1Oc2ccc(C)cc2N(CC(=O)N(Cc2cccnc2)Cc2cccc(F)c2)C1=O (centres undefined) | 42.7 | / | / | 87.2 | / | 90.2
COC(=O)Oc1nsnc1N1CCOCC1 | 2.7* | 4.4 | 1.0 | 94.1 | -22.5 | 92.6
COc1ccc(CC(=O)Nc2nc3ccc(F)cc3s2)cc1S(=O)(=O)N1CCOCC1 | 39.4* | / | 0.0 | 86.2 | / | 88.3
SMILES | H69AR inhibit | Jurkat viability | E coli WT exp | HUVEC inhibit | Ecoli tolC | Fibroblast inh
N#CCCSc1nc(N2CCOCC2)c2c(c1C#N)CCCC2 | 37.8* | / | -19.0 | 89.0 | 9.7 | 81.3
COc1cc2nc(SCC(=O)NC3CC3)n(CCC3=CCCCC3)c(=O)c2cc1OC | 33.6* | -3.2 | / | 24.8* | -2.7 | 76.2
CCOC(=O)c1ccc(N2C(=O)c3n[nH]c(C)c3C2c2ccc(OC)cc2OC)cc1 (centres undefined) | 68.9 | 3.4 | / | 84.2 | 68.1* | 87.5
Cn1c(=O)c(C(=O)Nc2cccnc2)c(O)c2ccccc21 | 12.0* | / | / | 44.4 | 8.4 | 77.7
Cc1ccccc1CN1C(=O)C(O)(CC(=O)c2ccncc2)c2ccccc21 (centres undefined) | 18.9* | 11.0 | 14.0 | 67.4 | 19.1 | 103.2
C#CCSc1nc(-c2cccs2)ccc1C#N | 43.0 | 15.5 | -18.0 | 56.8 | 11.8 | 82.1
CC1=C(C(=O)OC2CCCCCC2)C(c2ccc(C)o2)C2=C(CCCC2=O)N1 (centres undefined) | 96.0 | 0.8 | -7.0 | 96.8 | 100.0* | 93.7
CCCCn1c(=O)n(Cc2cccc(F)c2)c(=O)c2c1ncn2Cc1ccco1 | 87.5 | -3.2 | -6.0 | 82.0 | 64.9* | 91.7
O=S1(=O)N=C(Oc2cccc3ccccc23)c2ccccc21 | 25.4* | / | / | 79.8 | / | 108.3
CCc1nnc(NC(=O)c2c(O)c3cccc4c3n(c2=O)CC4)s1 | 1.8* | 3.4 | / | 84.7 | 19.9 | 86.4
Cc1cc(Cl)ccc1OCCCC(=O)N1CCCCC1 | 103.1 | / | -5.0 | 107.4 | / | 108.2
CCCCN(CCCC)S(=O)(=O)c1ccc(NS(=O)(=O)c2ccc(NC(C)=O)cc2)cc1 | 99.6 | / | -12.0 | 71.2 | / | 91.5
Cc1c(NC(=O)Oc2ccccc2)sc(=S)n1C | 85.7 | / | 4.0 | 94.4 | -4.6 | 104.4
O=C(NCC1CCN(c2ccc(S(=O)(=O)N3CCOCC3)cc2)CC1)c1cccc(Cl)c1 | 48.7 | / | -12.0 | 81.2 | / | 96.3
CCn1c(=O)c2cc(C(=O)N3CCN(C(=O)c4ccco4)CC3)sc2c2ccccc21 | 95.6 | 3.7 | / | 75.3 | 97.5* | 93.0
Nc1nc(CSc2nnnn2-c2ccccc2)nc(N2CCCc3ccccc32)n1 | 27.8* | 2.7 | -3.0 | 69.7 | 47.8 | 96.2
O=C(NCc1ccco1)c1cccn2c(=O)c3cc4ccccc4cc3nc12 | 21.2* | / | -8.0 | 52.6 | / | 86.6
CC1CCCCC12NC(=O)N(Cn1nnc3ccccc3c1=O)C2=O (centres undefined) | 83.6 | -1.1 | 1.0 | 90.0 | -14.8 | 97.9
COc1cc2c(cc1NC(=O)Cn1cnc3c1c(=O)n(C)c(=O)n3C)oc1ccccc12 | 8.1* | 3.6 | -6.0 | 76.0 | -8.7 | 85.9
COC(=O)C(NC(C)=O)(Nc1nc2c(C)cc(C)cc2s1)C(F)(F)F (centres undefined) | 26.4* | / | -6.0 | 71.1 | / | 88.1
COc1ccc(-n2nnnc2S(=O)(=O)CC(=O)N2CCCCC2)cc1 | 2.0* | 23.0 | 10.0 | 69.1 | 22.1 | 33.1*
Cc1ccc2[nH]c(=O)c(-c3noc(C(C)C)n3)cc2c1 | 85.7 | -9.7 | 7.0 | 105.1 | 3.4 | 112.6
COC(=O)CSc1nc(N2CCCCC2)c2c(c1C#N)CCCC2 | 46.9 | 7.2 | -8.0 | 89.4 | 64.5* | 102.2
CCOC(=O)Nc1c(C)n(C)n(-c2ccccc2)c1=O | 92.7 | / | / | 90.3 | -23.6 | 94.2
Clc1cnc(N/N=C/c2cccs2)c(Cl)c1 | 82.7 | / | 0.0 | 68.7 | / | 48.5*

Source: PubChem (several laboratories)
